Laboratory results: ChEMBL document CHEMBL1123623, “Synthesis of some [N-(2-haloalkyl)amino]tetralin derivatives as potential irreversible labels for bovine anterior pituitary D2 dopamine receptors” (J Med Chem, 1987)

Key:
D(2) dopamine receptor [1] = biological target: T1, D(2) dopamine receptor (Bos taurus, UniProt P20288); assay: Ability to displace [3H]spiperone binding from anterior pituitary Dopamine receptor D2 in the absence of GTP; NA means inactive
Method in brief: (§1)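 Bovine anterior pituitary membranes; displacement of [3H]spiperone (ca. 500 pM) with no GTP added. Specific binding defined with 3.3 μM (+)-butaclamol; buffer with 0.1% ascorbic acid in place of dithiothreitol. Triplicate points; IC50 corrected for [3H]spiperone concentration, plus pseudo Hill coefficient. Mean ± SEM (n ≥ 3) or mean ± range (n = 2).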

D(2) dopamine receptor [2] = biological target: T1, D(2) dopamine receptor; assay: Ability to displace [3H]spiperone binding from anterior pituitary Dopamine receptor D2 in the presence of 100 uM GTP
Method in brief: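 [3H]spiperone (ca. 500 pM) displacement in bovine anterior pituitary membranes in the presence of 100 μM GTP. Nonspecific binding set with 3.3 μM (+)-butaclamol; 0.1% ascorbic acid replaced dithiothreitol. Points in triplicate; IC50 corrected for radioligand concentration, with pseudo Hill coefficient. Mean ± SEM (n ≥ 3) or mean ± range (n = 2).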

D(2) dopamine receptor [3] = biological target: T1, D(2) dopamine receptor; assay: Ability to displace [3H]spiperone binding from anterior pituitary Dopamine receptor D2 in the absence of GTP; method in brief: as §1

T1 sequence (P20288 whole entry): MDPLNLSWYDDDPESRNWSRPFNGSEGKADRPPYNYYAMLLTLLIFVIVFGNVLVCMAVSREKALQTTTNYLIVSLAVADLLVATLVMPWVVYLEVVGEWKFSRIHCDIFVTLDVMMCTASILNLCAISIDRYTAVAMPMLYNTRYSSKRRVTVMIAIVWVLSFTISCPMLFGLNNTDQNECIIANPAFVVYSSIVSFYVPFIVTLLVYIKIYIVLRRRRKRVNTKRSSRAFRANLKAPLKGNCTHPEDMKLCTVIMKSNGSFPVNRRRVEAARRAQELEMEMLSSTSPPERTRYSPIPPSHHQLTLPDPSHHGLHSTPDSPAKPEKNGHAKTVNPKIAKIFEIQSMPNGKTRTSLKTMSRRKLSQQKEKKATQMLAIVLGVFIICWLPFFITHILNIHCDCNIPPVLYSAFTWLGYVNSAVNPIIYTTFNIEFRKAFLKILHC

Row | SMILES | IC50 (D(2) dopamine receptor [1]) | IC50 (D(2) dopamine receptor [2]) | IC50 (D(2) dopamine receptor [3])
1 | O=C(CCl)NC1CCc2cc(O)c(O)cc2C1 (stereo not given) | Not Active |  | 
2 | CCCN(CCCl)C1CCc2cc(O)c(O)cc2C1 (stereo not given) |  | 260 nM | 76 nM
3 | CN(CCCl)C1CCc2cc(O)ccc2C1 (stereo not given) |  |  | 2970 nM
4 | COc1cc2c(cc1OC)CC(NCCCl)CC2.Cl (stereo not given) | Not Active |  | 
5 | CCCN(CCBr)C1CCc2cc(O)c(O)cc2C1 (stereo not given) |  | > 100000 nM | 1970 nM
6 | CCCN(CCCl)C1CCc2cc(OC)c(OC)cc2C1.Cl (stereo not given) | Not Active |  | 
7 | Oc1cc2c(cc1O)CC(NCCBr)CC2 (stereo not given) |  | 420 nM | 170 nM
8 | COc1cc2c(cc1OC)CC(NCCO)CC2.Cl (stereo not given) | Not Active |  | 
9 | CN(CCCl)C1CCc2c(ccc(O)c2O)C1 (stereo not given) |  | > 100000 nM | 32200 nM
10 | Oc1cc2c(cc1O)CC(NCCCl)CC2 (stereo not given) |  | > 100000 nM | 300 nM
11 | CN(CCCl)C1CCc2cc(O)c(O)cc2C1 (stereo not given) |  | 3720 nM | 1820 nM
12 | Br.CCCN(CC(C)Br)C1CCc2cc(O)c(O)cc2C1 (stereo not given) | Not Active |  | 
13 | CCCN(CCO)C1CCc2cc(O)c(O)cc2C1 (stereo not given) |  | 2420 nM | 420 nM
14 | CC(Br)CNC1CCc2cc(O)c(O)cc2C1 (stereo not given) |  | 1010 nM | 300 nM
15 | CCCN(CCO)C1CCc2cc(OC)c(OC)cc2C1 (stereo not given) | Not Active |  | 
16 | COc1cc2c(cc1OC)CC(NC(=O)CCl)CC2 (stereo not given) | Not Active |  | 
17 | CCCN(C(=O)CCl)C1CCc2cc(OC)c(OC)cc2C1 (stereo not given) | Not Active |  | 
